Assay results reported in publication PMC3791136 (Journal of the American Chemical Society, 2013).

Test system: A2780 cells
Test: Cytotoxicity with ER stress inhibitor salubrinal
Assay type: cell-based
Conditions: salubrinal 10 μM
Procedure, shortened: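 A2780 cells given the test compound alone or co-administered with salubrinal (10 μM, an ER stress inhibitor). IC50 values were compared with and without inhibitor, with cisplatin run alongside.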

N.N.[Cl][Pt][Cl] [cisplatin]
effect of salubrinal on toxicity: limited effect
